# Measured values as given in PMC4739781 (Journal of materials chemistry. B, Materials for biology …, 2015).
# Read-outs that look alike come from different tables or passages of the source.
# Tests used:
# [1] = test system: A549 human lung adenocarcinoma cells; experiment: A549 cell cytotoxicity in the dark and after irradiation; format: cell-based; conditions: for Phototoxicity Index, PI: ratio of the dark and light A549 EC50 values
# Outline: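 A549 cells kept in DMEM with 10% FBS and 1% pen-strep at 37 °C, 5% CO2, below 70% confluence. Seeded at 1,500 cells/well in opti-MEM with 1% serum supreme and 1% pen-strep, then held 6 hrs. Free or CNA-loaded complex was added (0–300 μM or 0–20 μM) in the dark for 18 h. Cells were then irradiated (410 W projector, λ>400 nm filter, 30 sec pulses with 30 sec gaps, 5 min total) or kept dark, and held 72 hrs. Resazurin 73.3 μM for 4 hrs; fluorescence ex 560/em 590 nm; triplicate. PI is dark EC50 over light EC50.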
# [2] = air-equilibrated D2O at room temperature; cited from earlier work
# [3] = Ru complex photoactivation; format: physicochemical; conditions: after 30 min irradiation (200 W, λ>400 nm)
# Outline: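 Free or CNA-loaded complex in PBS, in a 1 cm quartz cuvette 18 in from a 200 W projector with λ>400 nm cutoff filter. UV/Vis absorbance change was recorded over irradiation time. Photoactivation t1/2 (time for half the spectral change) was obtained by non-linear exponential regression.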
# [4] = Ru complex loading in PEG-ASP CNAs by UV/Vis absorption at MLCT peak; format: physicochemical; conditions: maximum theoretical loading 25 wt %
# Outline: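 PEG-ASP(Na⁺) CNAs and Ru complex (theoretical maximum loading 25%) were dissolved in anhydrous DMSO and incubated overnight at room temperature, protected from light. Unbound complex was removed by dialysis (6,000–8,000 MWCO) against diH2O, changed twice daily for 3 days. The product was lyophilized. Loading was quantified by UV/Vis absorbance at each complex's MLCT peak.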
# [5] = Ru complex release from PEG-ASP CNAs by dialysis under sink conditions; format: physicochemical; conditions: for Release (%) in the primary phase: two-phase fit
# Outline: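 Triplicate dialysis under sink conditions. Loaded CNAs at 100 μg/mL complex in diH2O, either irradiated 3 hrs (200 W, λ>400 nm, 120 J/cm²) or kept dark, in 10,000 MWCO cassettes. Dialysed at 37 °C in the dark against 5 L PBS or 10 mM phosphate buffer without NaCl (pH 6.0 or 7.4). Free complex served as control. Cassette contents were sampled over 0–48 hrs and read by MLCT-peak absorbance. Data were fitted by one-phase exponential regression, or two-phase where that fit better.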
# [6] = log P by shake flask method; format: physicochemical; conditions: Dark (protected from light)
# Outline: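 Shake flask method in triplicate, using n-octanol and diH2O mutually pre-saturated (4:1 mixtures, 24 hrs). Protected from light, complex at 200 μM (100 μM for the less water-soluble one) in diH2O was mixed 1:1 with n-octanol (1 mL total). Samples were shaken 10 min and centrifuged at 17,000 × g for 30 sec. Both phases were read by absorbance at the MLCT peak. Photoactivated samples were first irradiated 30 min (20 J/cm², λ>400 nm filter).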
# A549 cells = experiment: A549 cytotoxicity with exposure limited to 8 hrs, wash, then irradiation; format: cell-based, human; conditions: irradiation λ>400 nm, 72 hrs
# Outline: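 Free or CNA-entrapped complex was incubated with A549 cells for 8 hrs. Extracellular compound was washed off with fresh media. Cells were irradiated (λ>400 nm), incubated 72 hrs, and viability was read as in the standard assay: 73.3 μM resazurin for 4 hrs, fluorescence ex 560/em 590 nm.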
# pUC19 plasmid DNA = experiment: DNA agarose gel electrophoresis; format: biochemical
# [7] = read-out: EC50 Dark, A549, protected from light, 72 hrs
# [8] = read-out: EC50 Light, A549, 5 min light irradiation (λ>400 nm), 72 hrs
smiles,measurement,setting,value
"N.N.[Cl][Pt][Cl] [cisplatin, reference compound]","Phototoxicity Index, PI",[1],1
same,EC50,[1]; [7],2500 ± 600 nM
same,EC50,[1]; [8],2500 ± 600 nM
"[Cl-].[Cl-].[Ru+2].c1ccc(-c2ccnc3c2ccc2c(-c4ccccc4)ccnc23)cc1.c1ccc(-c2ccnc3c2ccc2c(-c4ccccc4)ccnc23)cc1.c1ccc(-c2ccnc3c2ccc2c(-c4ccccc4)ccnc23)cc1 [compound 3, [Ru(dip)3]Cl2]",singlet oxygen generation ΦΔ,[2],0.42
same,photo-stability: change of UV/Vis absorbance spectrum,[3],did not change
same,loading efficiency in PEG-ASP CNAs,[4],88%
same,weight % of Ru complex in loaded PEG-ASP CNAs,[4],22 wt %
same,Release (%) from PEG-ASP CNAs,"[5]; Dark, PBS (100 mM NaCl), pH 7.4, 37 °C",37.0%
same,Release (%) from PEG-ASP CNAs (total),"[5]; Dark, phosphate buffer 0 mM NaCl, pH 6.0, 37 °C",46.4%
same,Release (%) in the primary phase,"[5]; Dark, phosphate buffer 0 mM NaCl, pH 6.0",45.0%
same,Release (%) from PEG-ASP CNAs (total),"[5]; Dark, phosphate buffer 0 mM NaCl, pH 7.4, 37 °C",51.9%
same,Release (%) in the primary phase,"[5]; Dark, phosphate buffer 0 mM NaCl, pH 7.4",45.2%
same,amount released from PEG-ASP CNAs after 18 hrs,"[5]; after 18 hrs, dark",approximately 20%
same,"Phototoxicity Index, PI",[1],>6
same,EC50,[1]; [7],600 ± 1100 nM
same,EC50,[1]; [8],100 nM
same,log P,[6],1.80 ± 0.02
same,potency when cells were washed after an 8 hr exposure time,A549 cells,remained potent
same,EC50,"pUC19 plasmid DNA; read-out: DNA interaction EC50 (DNA precipitation), protected from light, 40 μg/mL pUC19, 10 mM PB pH 7.4",31300 to 62500 nM
same,EC50,"pUC19 plasmid DNA; read-out: DNA interaction EC50 (single strand DNA breaks), after photoactivation (40 J/cm^2, λ>400 nm), 40 μg/mL pUC19",15600 to 31300 nM
"O.O.[Cl-].[Cl-].[Ru+2].c1ccc(-c2ccccn2)nc1.c1ccc(-c2ccccn2)nc1 [photoactivated 1, [Ru(bpy)2(H2O)2]Cl2]",Release (%) from PEG-ASP CNAs,"[5]; Photoactivated, PBS (100 mM NaCl), pH 7.4, 37 °C",77.7%
same,Release (%) from PEG-ASP CNAs,"[5]; Photoactivated, phosphate buffer 0 mM NaCl, pH 7.4, 37 °C",65.8%
"Cc1cccc(-c2cccc(C)n2)n1 [dmbpy, 6,6′-dimethyl-2,2′-bipyridine]",EC50,"[1]; Homo sapiens, A549, read-out: EC50 (ejected ligand cytotoxicity)",80000 nM
